ChEMBL document CHEMBL1125583, “Synthesis of an (iodovinyl)misonidazole derivative for hypoxia imaging” (J Med Chem, 1991)

Key:
[1] = Compound was tested for the partition coefficient between octanol and water.; type: physicochemical
Procedure, shortened: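 Octanol/water partition: octanol and water mutually pre-saturated for 24 h before the study; compound absorbance read at 318 nm in the water-saturated octanol phase and in the octanol-saturated water phase; coefficient taken as the ratio of the two absorbances.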

CaOs-1 cell line = test: Anoxic/Oxic uptake ratio was measured in CaOs-1 cell line at 3h.; type: functional, cell-based; conditions: Canis lupus familiaris
Procedure, shortened: (§1)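 [131I]-labelled agent at 50 μM in 1 mL medium (25 mM HEPES), rinsed then replaced with fresh labelled medium. Monolayers (exponential or unfed plateau phase) held as thin film at 37 °C under 95% air/5% CO2 (oxic) or 95% N2/5% CO2 (anoxic) for 3 h. Cells trypsinized, gamma-counted, uptake as pmol/10^6 cells. Ratio = anoxic/oxic uptake, three plates.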

EMT6 = test: Anoxic/Oxic uptake ratio was measured in EMT-6 cell line at 3h.; type: functional, cell-based; conditions: Mus musculus; procedure, shortened: as §1
RIF-1 = test: Anoxic/Oxic uptake ratio was measured in RIF-1 cell line at 3h.; type: functional, cell-based; conditions: Mus musculus; procedure, shortened: as §1
Rattus norvegicus = species on record: Rattus norvegicus; test: Anoxic/Oxic uptake ratio was measured in rat myocytes at 3h.; type: functional
Procedure, shortened: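 Adult rat myocytes from collagenase dissociation, cultured overnight at 37 °C in modified MEM. Thin medium layer with 50 μM [131I]-labelled agent at 37 °C under 95% air/5% CO2 or 95% N2/5% CO2, anoxia confirmed by dithionite/methylene blue indicator. Cells rinsed cold, EtOH-fixed, counted microscopically, scraped and gamma-counted. Uptake as dpm per cells; eight plates.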

V79 = test: Anoxic/Oxic uptake ratio was measured in V-79 cell line at 3h.; type: functional, cell-based; conditions: Cricetulus griseus; procedure, shortened: as §1

Partition coefficient [1]	SMILES	Uptake ratio (CaOs-1 cell line)	Uptake ratio (EMT6)	Uptake ratio (RIF-1)	Uptake ratio (Rattus norvegicus)	Uptake ratio (V79)
0.41	COC[C@H](O)Cn1ccnc1[N+](=O)[O-]	–	–	–	–	–
2.87	COC[C@H](O)Cn1cc(Br)nc1[N+](=O)[O-]	–	–	–	–	–
2.52	O=[N+]([O-])c1nccn1C[C@@H](O)C/C=C/I	10.2	11	23.2	22	12.5

SMILES	Partition coefficient [1]	Uptake ratio (CaOs-1 cell line)	Uptake ratio (EMT6)	Uptake ratio (RIF-1)	Uptake ratio (Rattus norvegicus)	Uptake ratio (V79)
O=[N+]([O-])c1nccn1C[C@@H](O)CF	0.4	18	12.6	28.5	20.3	27.3
